Bioassay records from PubChem BioAssay.
XiGFP reactiv: activators of inactive X chromosome reactivation, primary screen, imaging, XiGFP fibroblasts, GFP high-content imaging, set 2; XiGFP mouse fibroblasts, % GFP-positive cells imaging, 3 d; cells co-treated with 5-aza-dC sensitizer; scaled so ellipticine positive control = 100%; activation, % at 7.58 µM; hit rate 0.055% among 360,000; AID 743238, 2013;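 active = mean normalized replicate activation at least 10% and every replicate at or above 10%; inconclusive = only one of the two criteria met; inactive = mean below 10% and not all replicates reach 10%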
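assay system = SV40-immortalized XiGFP fibroblast cells, line 68-5-11 | buffer or medium = DMEM plus 5-aza-dC sensitizer | doses = single-point pinned compound dosing | times = 3-day compound exposure, then 15 min fixation at room temperature | benchmarks = positive control ellipticine, 6 µM final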
PglD inh: C. jejuni PglD acetyltransferase inhibitors, primary screen, biochemical, DTNB colorimetric, single point; purified PglD enzyme, DTNB colorimetric CoA detection; UDP-N-acetylbacillosamine N-acetyltransferase PglD (Campylobacter jejuni); inhibition, % at 12.5 µM; AID 602405, 2012; hit rate 0.098% among 360,000; in the data active = inhibition above about 16%, passing the limit was not always enough; inconclusive = no clear call, values can overlap the other calls
FGF22 binding: binders of human FGF22 protein, primary screen, FGF22 synaptogenesis inhibitor project, biophysical, thermal shift, single point. hit rate 1.5% among 340,000. Fibroblast growth factor 22 (Homo sapiens), Q9HCT0. activity (Tm shift, normalised), % at 9.99 µM. recombinant FGF22 thermal shift, SYPRO orange fluorescence; percent of sucrose octasulfate shift, DMSO zero;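 active = mean Tm shift, scaled 0 neutral to 100 positive control, at about 1.3% or above, every replicate too, limit read from the data; inconclusive = no clear call, values can overlap the other calls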
Target sequence (Q9HCT0 whole entry, looked up): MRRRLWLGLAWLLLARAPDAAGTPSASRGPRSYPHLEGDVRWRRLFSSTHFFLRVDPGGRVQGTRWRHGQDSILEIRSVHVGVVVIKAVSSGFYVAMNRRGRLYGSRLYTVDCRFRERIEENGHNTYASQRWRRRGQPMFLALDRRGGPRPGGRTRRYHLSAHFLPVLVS
E-selectin induc: E-selectin induction in HUVECs, primary screen, imaging, HUVEC, immunofluorescence imaging, single point. normalized: neutral wells 0, TNF-alpha wells 100. activation, % at 7.58 µM. P16581. hit rate 0.37% among 260,000;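 active = mean E-selectin-positive cell signal at least 10% of the positive control, reached in at least 60% of replicates, without over 20% cell loss; inconclusive = no rule given, readout overlaps actives, possibly toxicity-flagged; inactive = the rest, including those meeting only one limit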
Target sequence (P16581 whole entry, looked up): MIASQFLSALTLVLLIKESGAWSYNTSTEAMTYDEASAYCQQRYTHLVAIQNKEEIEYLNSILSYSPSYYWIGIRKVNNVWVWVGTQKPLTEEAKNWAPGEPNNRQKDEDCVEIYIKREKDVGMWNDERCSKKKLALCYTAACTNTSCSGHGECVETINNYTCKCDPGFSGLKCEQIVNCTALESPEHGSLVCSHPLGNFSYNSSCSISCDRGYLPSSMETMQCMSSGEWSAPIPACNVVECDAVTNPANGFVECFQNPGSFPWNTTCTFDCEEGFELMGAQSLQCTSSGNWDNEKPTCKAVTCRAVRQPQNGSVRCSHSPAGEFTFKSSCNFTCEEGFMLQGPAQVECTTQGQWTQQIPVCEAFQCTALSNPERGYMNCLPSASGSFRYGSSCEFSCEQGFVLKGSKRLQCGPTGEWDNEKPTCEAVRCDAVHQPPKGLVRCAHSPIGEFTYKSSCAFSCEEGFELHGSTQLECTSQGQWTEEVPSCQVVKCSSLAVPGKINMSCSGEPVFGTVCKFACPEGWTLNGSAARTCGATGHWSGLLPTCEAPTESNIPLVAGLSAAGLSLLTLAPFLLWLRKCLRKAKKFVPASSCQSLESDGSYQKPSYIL
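Test system – human umbilical vein endothelial cells (HUVEC), E-selectin induction · Input – 3,000 HUVEC seeded per well · Buffer or medium – EGM-2, gelatin · Compound dosing – single-point compound dose · Detection – immunofluorescence imaging · Measure – percent E-selectin-positive cells · Controls – TNF-alpha high, DMSO low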
Statin myotox sup: suppressors of statin myotoxicity in C2C12 myotubes, primary screen, cell-based, single point, plate reader; C2C12 myotubes + simvastatin, ATP luminescence, 48 h; scaled: DMSO 0, geranylgeraniol control 100; rescue of ATP level, % at 7.49 µM; hit rate 0.78% among 330,000; AID 602340, 2012;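 active = mean ATP rescue above about 67%, or every replicate alone reaching that limit, limit read from the data, passing the limit was not always enough; inconclusive = no clear call, values can overlap the other calls; inactive = mean under the limit and some replicate under it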;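 note: myotubes were challenged with 10 µM simvastatin during compound exposure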
DENV2 CPE rescue: inhibitors of DENV2 cytopathic effect, primary screen, cell-based, plate reader, single concentration. hit rate 1.7% among 350,000. CPE inhibition, % at 9.99 µM. DENV2-infected cells, cytopathic effect rescue; in the data active = CPE inhibition above about 20%, passing the limit was not always enough; inconclusive = no clear call, values can overlap the other calls; tested in BHK-21 cells
Of the large screens only hits and unclear results are named; the others gave an inactive call. In the library only some 3.3% were active in any assay of this set; here they are far more common.

Cn1nccc1C(=O)Nn1cnnc1	Statin myotox sup 117.9 (no result: XiGFP reactiv, FGF22 binding, E-selectin induc, DENV2 CPE rescue)
C[C@@H]1CN([C@@H](C)CO)C(=O)c2cc(NS(=O)(=O)c3ccccc3)ccc2O[C@@H]1CN(C)Cc1ccncc1	none
C[C@H]1CN([C@@H](C)CO)C(=O)c2cc(-c3ccncc3)cnc2O[C@@H]1CN(C)C(=O)c1ccc(F)cc1	none
Cc1cc(C)cc(NC(=O)CN2CCC(NC(=O)c3cccc(F)c3)CC2)c1	none (no result: E-selectin induc)
C[C@@H]1CCCCO[C@H](CN(C)CC2CCCCC2)[C@@H](C)CN([C@H](C)CO)C(=O)c2cc(NC(=O)CCC(F)(F)F)ccc2O1	DENV2 CPE rescue 52 (no result: Statin myotox sup)
CCCNC(=O)[C@@]1(C)c2ccccc2C(=O)N(Cc2ccc(OC(F)(F)F)cc2)[C@H]1c1ccc(CO)cc1	DENV2 CPE rescue 20.1 (no result: XiGFP reactiv, E-selectin induc, Statin myotox sup)
O=C(NCc1cccc(F)c1)Nc1nnc([C@H]2C[C@H](O)[C@@H](CO)O2)s1	DENV2 CPE rescue 31
CO[C@@H]1CN(C)C(=O)c2ccc(NS(C)(=O)=O)cc2OC[C@H](C)N(Cc2nccs2)C[C@@H]1C	DENV2 CPE rescue 72
C[C@@H]1CCCCO[C@@H](CN(C)S(C)(=O)=O)[C@H](C)CN([C@@H](C)CO)C(=O)c2cc(NS(=O)(=O)c3ccc(Cl)cc3)ccc2O1	DENV2 CPE rescue 83.8
Cc1nnc(NC(=O)C2CCCN(S(=O)(=O)c3ccccc3C(F)(F)F)C2)s1 (configuration not stated)	none (no result: XiGFP reactiv, FGF22 binding, E-selectin induc, DENV2 CPE rescue)
Cc1noc(C)c1NC(=O)N(C)C[C@@H]1Oc2ccc(NC(=O)C3CC3)cc2C(=O)N([C@@H](C)CO)C[C@H]1C	none
CCN(C[C@H]1N[C@@H](CO)[C@@H]1c1ccc(C2=CCCC2)cc1)C(=O)c1ccncc1	none
CCC(=O)N1CCCCN2[C@@H](CO)[C@@H](c3ccc(C#Cc4cccnc4)cc3)[C@@H]2C1	DENV2 CPE rescue 23
COc1ccc(CN2[C@@H]3CN(C(=O)c4ccccc4)c4ccccc4[C@@H]3[C@@H]2CO)cc1	none
CCCN1C[C@@H](C)[C@@H](OC)CN(C)C(=O)c2cc(NS(=O)(=O)c3ccccc3)ccc2OC[C@H]1C	none
COc1ccc(C(=O)Nc2ccc(Nc3ccccc3)cc2)cc1[N+](=O)[O-]	DENV2 CPE rescue 39.8
O=C(C1=C[C@@H](c2coc3ccccc3c2=O)C[C@@H](OCc2ccc(CO)cc2)O1)N1CCN(Cc2ccccc2)CC1	FGF22 binding 1.4 (no result: XiGFP reactiv, E-selectin induc, Statin myotox sup)
CCCCNC(=O)C1(C)CCN1C(=O)c1cncc(Br)c1 (configuration not stated)	DENV2 CPE rescue 86
Cc1ccc(CNC(=O)c2ccc3c(=O)[nH]c4c(C(=O)NCC5CCCO5)sc(=S)n4c3c2)cc1 (configuration not stated)	none
CN1CCCC1c1cccnc1 (configuration not stated)	DENV2 CPE rescue 117 (no result: XiGFP reactiv, E-selectin induc)
CCC(C)(C)NC(=O)CN(Cc1cccs1)C(=O)CNS(=O)(=O)c1ccc(C)cc1	Statin myotox sup 83 (no result: XiGFP reactiv, FGF22 binding, E-selectin induc, DENV2 CPE rescue)
COc1ccccc1S(=O)(=O)N[C@@H]1CC[C@@H](CCNC(=O)C2CCCC2)O[C@@H]1CO	DENV2 CPE rescue 20
CO[C@@H]1CN(C)C(=O)c2cc(NC(=O)c3ccccc3F)ccc2OC[C@@H](C)N(C(=O)c2ccccc2F)C[C@@H]1C	none
CC(c1nccs1)N(C)c1nc2nonc2nc1NC1CC1 (configuration not stated)	none
COc1ccccc1NC(=O)CN(Cc1ccco1)C(=O)c1ccc(N2CCCC2=O)cc1	FGF22 binding 44, DENV2 CPE rescue inconclusive (no result: PglD inh, Statin myotox sup)
COc1ccc(NC(=O)Nc2ccc3c(c2)CC(=O)N([C@H](C)CO)C[C@H](C)[C@@H](CN(C)S(=O)(=O)c2ccccc2)O3)cc1	none (no result: PglD inh)
CC(C)(C)[C@H]1C=C(C(=O)N2CCCCCCC2)O[C@@H](OCc2ccc(CO)cc2)C1	DENV2 CPE rescue 29 (no result: XiGFP reactiv, PglD inh, E-selectin induc, Statin myotox sup)
S=C1NCCN1CC1CCN(CCCC2CCCC2)CC1	DENV2 CPE rescue 72 (no result: XiGFP reactiv)
CCOc1ccc(C(=O)c2ccc(OCC)c(N)c2)cc1N	none (no result: XiGFP reactiv, FGF22 binding, E-selectin induc, DENV2 CPE rescue)
C[C@@H]1CCCCO[C@H](CN(C)Cc2ccc(Cl)c(Cl)c2)[C@@H](C)CN([C@H](C)CO)C(=O)c2cc(NS(=O)(=O)c3cccs3)ccc2O1	FGF22 binding 1.2 (no result: Statin myotox sup)
C/C(O)=C(/C=NCC(=O)O)C(=O)Nc1nccs1	FGF22 binding 43 (no result: PglD inh, E-selectin induc, Statin myotox sup, DENV2 CPE rescue)
CCOc1ccc(N2C(=O)CSC23CCCCC3)cc1	Statin myotox sup 95.9 (no result: XiGFP reactiv, FGF22 binding, E-selectin induc, DENV2 CPE rescue)
CC(=O)Oc1ccc(C(=O)Nc2cccc(-c3nnc(-c4ccco4)o3)c2)cc1	none
CCS(=O)(=O)N1CC(=O)N2[C@H](CO)[C@@H](c3ccc(C#Cc4ccc(F)cc4)cc3)[C@@H]2C1	none (no result: PglD inh, FGF22 binding, E-selectin induc, Statin myotox sup, DENV2 CPE rescue)
CCCN1C[C@H](C)[C@@H](OC)CN(C)C(=O)c2cc(NC(=O)CC)ccc2OC[C@H]1C	none (no result: PglD inh, FGF22 binding, DENV2 CPE rescue)
O=C(CCNC(=O)c1ccco1)Nc1cccc(Br)c1	none (no result: PglD inh, Statin myotox sup)
CCC(=O)Nc1ccc2c(c1)C(=O)N(C)C[C@@H](OC)[C@@H](C)CN(C(=O)COC)[C@@H](C)CO2	none
CCOC(=O)c1c(C)[nH]c(C(=O)CN2C(=O)NC(C)(CC(C)C)C2=O)c1C (configuration not stated)	FGF22 binding 44 (no result: PglD inh, E-selectin induc, Statin myotox sup, DENV2 CPE rescue)
CC(=O)c1cccc(NC(=O)C2=CN3CCS(=O)(=O)N=C3C=C2)c1	E-selectin induc 75
CC(C)NC(=O)N(C)C[C@@H]1Oc2ncc(C#CC3(O)CCCC3)cc2C(=O)N([C@@H](C)CO)C[C@@H]1C	none
O=C(OCc1ccccc1)c1cnc(Cl)c(Cl)c1	none
C[C@@H]1CN([C@@H](C)CO)C(=O)c2cc(NC(=O)CCCCCC(=O)Nc3ccccc3N)ccc2O[C@@H]1CN(C)C(=O)Nc1ccc2c(c1)OCO2	DENV2 CPE rescue 30 (no result: PglD inh, Statin myotox sup)
CCC(C)(NC(=O)c1ccc(=O)[nH]c1)C(=O)NC1CCCC1 (configuration not stated)	Statin myotox sup 92
CCS(=O)(=O)Nc1ccc2c(c1)C(=O)N(C)C[C@H](OC)[C@@H](C)CN[C@@H](C)CO2	DENV2 CPE rescue 25
COc1ccc(CN(C)C[C@@H]2Oc3ccc(NC(=O)Nc4ccc(F)cc4)cc3CC(=O)N([C@H](C)CO)C[C@@H]2C)cc1	E-selectin induc 76
COC(=O)c1cccc(OCC(O)Cn2ccnc2)c1 (configuration not stated)	Statin myotox sup 109 (no result: XiGFP reactiv, FGF22 binding, E-selectin induc, DENV2 CPE rescue)
